Assay results published in article PMC7134392 (ChemMedChem, 2018).

How the values were obtained:
[1] = tested on: RAW264.7 cells; assay: Toxicity; type: cell-based; conditions: read-out: IC50 Toxicity (Tox.), Alamar blue cell viability
Procedure, shortened: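 RAW264.7 cells were grown in RPMI 1640 with 10% FCS, 50 μM 2-mercaptoethanol and penicillin/streptomycin. Cells were seeded at 50,000 per well in phenol-red-free medium ≥12 h beforehand. In the TNFα assay setting, cells were dosed with test compound from 50 μM to 0.023 μM (three-fold steps) or DMSO. Viability was read by Alamar blue. Means ± SD are from 3 independent experiments.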

[2] = target: T1, full-length human estrogen receptor α (Homo sapiens, UniProt P03372); assay: Competitive radiometric ligand binding assay, ERα; conditions: relative binding affinity, estradiol = 100; single determinations for RBA < 0.01
T1 sequence (P03372 1-595): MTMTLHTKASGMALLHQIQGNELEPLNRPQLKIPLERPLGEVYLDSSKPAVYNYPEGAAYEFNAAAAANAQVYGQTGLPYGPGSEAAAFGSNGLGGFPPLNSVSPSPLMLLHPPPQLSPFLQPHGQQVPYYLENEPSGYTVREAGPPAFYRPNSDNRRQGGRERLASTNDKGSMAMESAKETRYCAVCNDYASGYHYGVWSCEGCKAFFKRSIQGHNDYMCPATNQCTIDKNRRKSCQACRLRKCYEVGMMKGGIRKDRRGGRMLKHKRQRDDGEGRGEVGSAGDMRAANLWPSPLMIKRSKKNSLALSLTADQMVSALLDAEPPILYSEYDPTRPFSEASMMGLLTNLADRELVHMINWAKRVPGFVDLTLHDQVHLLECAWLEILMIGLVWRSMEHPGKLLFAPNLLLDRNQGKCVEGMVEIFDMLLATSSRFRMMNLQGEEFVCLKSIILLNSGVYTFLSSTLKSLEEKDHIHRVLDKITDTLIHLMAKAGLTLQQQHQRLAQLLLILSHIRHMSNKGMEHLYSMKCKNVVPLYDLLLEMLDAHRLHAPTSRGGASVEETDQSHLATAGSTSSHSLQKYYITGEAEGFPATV

[3] = target: full-length human estrogen receptor β (Homo sapiens, UniProt Q92731); assay: Competitive radiometric ligand binding assay, ERβ; conditions: relative binding affinity, estradiol = 100; single determinations for RBA < 0.01
Sequence of full-length human estrogen receptor β (Q92731 whole entry): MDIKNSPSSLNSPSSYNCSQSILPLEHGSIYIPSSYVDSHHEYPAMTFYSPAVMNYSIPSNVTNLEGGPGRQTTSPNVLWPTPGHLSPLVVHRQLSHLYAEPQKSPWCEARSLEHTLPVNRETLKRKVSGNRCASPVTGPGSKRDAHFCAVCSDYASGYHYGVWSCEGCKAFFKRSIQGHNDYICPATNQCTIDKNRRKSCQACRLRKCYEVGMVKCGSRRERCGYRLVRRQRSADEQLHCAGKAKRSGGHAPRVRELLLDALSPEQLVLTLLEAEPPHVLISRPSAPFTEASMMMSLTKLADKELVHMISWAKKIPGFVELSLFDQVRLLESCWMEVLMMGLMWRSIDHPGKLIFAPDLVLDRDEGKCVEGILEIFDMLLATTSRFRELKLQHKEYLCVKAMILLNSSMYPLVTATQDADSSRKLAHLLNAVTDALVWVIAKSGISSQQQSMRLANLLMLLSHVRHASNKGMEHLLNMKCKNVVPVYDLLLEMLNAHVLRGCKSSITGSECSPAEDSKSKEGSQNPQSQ
Procedure, shortened: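 Full-length human ERβ incubated with radiolabelled estradiol tracer and competing test compound on ice for 18–24 h. Receptor-bound tracer was adsorbed onto hydroxyapatite, washed with buffer, and counted by scintillation. Affinity was expressed as RBA relative to estradiol = 100. Most values are the average of 2–3 determinations ± SD.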

RBA ERα [2]: 12.0 ± 2.0
RBA ERβ [3]: 0.05 ± 0.01
SMILES: Cc1c(-c2ccc(O)cc2)nn(-c2ccc(O)cc2)c1-c1ccc(OCCN2CCCCC2)cc1 [Compound 1, methyl-piperidino-pyrazole]
IC50 [1]: 11.5 ± 2.4 µM
